High-throughput results deposited in PubChem BioAssay by several laboratories.
LEDGF integ inh: blocks HIV-1 LEDGF/p75-dependent DNA integration; TR-FRET IN-LEDGF/p75 DNA integration, Eu/Cy5; inhibition, % at 3.7 µM; 370,000 tested, 0.64% active;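 active means inhibition above the screen-wide mean plus 3 SD, cut at about 13% in these data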;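 further: signal is the Cy5 over europium emission ratio at 671 and 618 nm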
TDP2 absorb: TDP2 (human) inhibition, absorbance primary screen; O95551; recombinant TDP2, T5PNP hydrolysis, p-nitrophenol absorbance 415 nm; inhibition, % at 12.8 µM; 370,000 tested, 0.34% active;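 active means inhibition above the mean of all tested compounds plus 3 SD, set per campaign, cut at about 25% in these data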
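Assay system: recombinant human TDP2 / Reagent: T5PNP substrate at 5 mM, a TopII-DNA adduct mimic / Measured by: epi absorbance from released p-nitrophenol / Evaluation: % inhibition relative to enzyme-containing and enzyme-free wells / Control set: enzyme-free and DMSO wells / Replicates: each compound tested once, singlicate / Schedule: enzyme reaction with compound for 2 h at 37 °C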
UHRF1 MBD2 ctr: blocks human UHRF1 binding to methylated DNA | Q96T88 | UHRF1 binding to methylated oligo, TR-FRET | inhibition, % at 4.4 µM | 370,000 tested, 0.75% active | AID 687016;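 further: UHRF1 SRA domain binding a hemimethylated CpG hairpin DNA probe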
Casp6 inh: inhibitors of human caspase-6; purified caspase-6, Z-VEID-R110 cleavage fluorescence; 350,000 tested, 0.53% active; inhibition, % at 12.5 µM; AID 686996;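 active means mean inhibition across replicates at least about 35%, with every replicate also reaching that limit, limit read from the data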
Target sequence (P55212 24-179 limits assumed): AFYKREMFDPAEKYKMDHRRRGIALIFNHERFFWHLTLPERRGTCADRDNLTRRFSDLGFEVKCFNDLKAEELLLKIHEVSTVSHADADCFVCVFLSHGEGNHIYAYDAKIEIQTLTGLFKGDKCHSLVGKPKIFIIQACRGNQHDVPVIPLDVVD
Target sequence (P55212 194-293 limits assumed): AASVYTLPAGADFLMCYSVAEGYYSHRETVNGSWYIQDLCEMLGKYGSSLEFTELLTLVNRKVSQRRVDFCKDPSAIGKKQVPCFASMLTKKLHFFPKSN
MBD2 DNA inh: inhibitors of human MBD2 binding to methylated oligonucleotide | Q9UBB5 | TR-FRET | inhibition, % at 4.4 µM | 370,000 tested, 0.31% active | AID 686964; in the data active means inhibition above about 13%
Target sequence (Q9UBB5 whole entry, looked up): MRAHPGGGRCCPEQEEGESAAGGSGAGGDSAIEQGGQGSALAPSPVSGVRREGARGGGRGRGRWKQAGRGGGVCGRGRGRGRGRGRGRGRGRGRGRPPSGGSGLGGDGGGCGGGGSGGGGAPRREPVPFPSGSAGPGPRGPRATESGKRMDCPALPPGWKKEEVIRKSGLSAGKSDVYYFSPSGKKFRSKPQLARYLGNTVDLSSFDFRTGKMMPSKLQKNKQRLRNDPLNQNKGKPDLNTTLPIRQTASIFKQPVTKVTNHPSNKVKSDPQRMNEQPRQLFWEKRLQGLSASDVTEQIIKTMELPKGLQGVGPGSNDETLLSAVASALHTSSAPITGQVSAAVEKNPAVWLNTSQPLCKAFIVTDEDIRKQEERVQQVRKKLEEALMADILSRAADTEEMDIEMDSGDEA
NSD2 inh: NSD2 (human) methyltransferase inhibition; inhibition, % at 12.5 µM; O96028; AID 743445; 310,000 tested, 0.54% active; NSD2 peptide methylation, AlphaScreen, 120 min; in the data active means inhibition above about 50%
UHRF1 DNA bind: counter-screen for MBD2 inhibitors: human UHRF1 methylated DNA binding inhibitors. UHRF1 binding to methylated oligonucleotide, TR-FRET. 1,000 tested, 25% active. shares compounds with MBD2 DNA inh. AID 720530. inhibition, % at 4.4 µM;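 further: UHRF1 SRA domain binding a labeled hemimethylated CpG hairpin DNA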
MBD2 DBD conf: MBD2-DBD methyl-DNA binding inhibition, TR-FRET confirmation; inhibition, % at 4.4 µM; AID 720531; TR-FRET MBD2-DBD binding to methylated oligonucleotide; 1,000 tested, 26% active; shares compounds with MBD2 DNA inh; in the data active means inhibition above about 14%
A number is an active result; 0 = inactive; - = no result shown. This is a sample that favours compounds with a hit; in the whole collection about 1.9% have one here. Unless noted, no stated cut-off is given here; in the data, active means inhibition above about 21%; inactive means the rest.

SMILES	LEDGF integ inh	TDP2 absorb	UHRF1 MBD2 ctr	Casp6 inh	MBD2 DNA inh	NSD2 inh	UHRF1 DNA bind	MBD2 DBD conf
O=C(Nc1cnc2ccccc2c1)N1CCOCC1	0	0	0	-	16	0	0	0
CNC(=O)C[C@@H]1CC[C@H]2[C@@H](COc3ccc(NC(=O)c4ccccc4OC)cc3C(=O)N2C)O1	-	-	-	0	-	-	-	-
CC(C)NCC(O)c1ccc(NS(C)(=O)=O)cc1 (stereo not drawn)	0	0	0	0	0	-	-	-
CCN(CC)S(=O)(=O)c1ccc(C(=O)NCc2nnc(SCC(=O)OC)n2C)cc1	0	0	0	-	20.6	-	0	0
COc1cccc(-c2ccc3c(c2)[C@H]2[C@H](CCN2S(=O)(=O)c2ccccc2C)[C@@H](CO)N3)c1	-	-	-	0	-	-	-	-
O=C(CSc1nc2[nH]c(=O)cc(O)c2s1)Nc1nncs1	0	0	0	0	23	0	0	0
Cc1ccc(CN(C)C(=O)c2cccc(S(=O)(=O)N3CCc4ccccc43)c2)cc1	0	0	0	0	15	0	0	0
COc1ccc(-n2nc(C(=O)NCc3cc(OC)ccc3OC)c3c4ccccc4n(C)c3c2=O)cc1	0	0	0	0	0	0	-	-
CN1c2ccc(C#Cc3cccnc3)cc2[C@H]2[C@H](CCN2C(=O)c2cccnc2)[C@H]1CO	-	-	-	0	-	-	-	-
Cc1ccc(OCc2nnc(SCC(=O)NC3CCCCC3)n2C)cc1	0	0	0	-	0	0	-	-
COc1ccc(S(=O)(=O)N(C)C[C@H]2Oc3cc(C#CC4CCCCC4)ccc3S(=O)(=O)N([C@H](C)CO)C[C@@H]2C)cc1	-	-	-	0	-	-	-	-
COc1ccc(NC(=O)N[C@@H](CCSC)C(=O)O)cc1OC	0	0	0	0	0	0	-	-
COc1ccc(NC(=O)Nc2ccc3c(c2)OC[C@H](C)NC[C@H](C)[C@@H](OC)CN(C)C3=O)cc1	-	-	-	0	-	-	-	-
O=C1c2ccccc2C(=O)c2c(NCCCN(CCO)CCO)cccc21	0	0	36	0	56	0	57	59
C=CCN1[C@@H](C)[C@H](c2ccccc2)Oc2cccc(NCCc3ccccc3)c2S1(=O)=O	0	0	0	0	0	-	-	-
CCOC(=O)C1=C(COC(=O)C2CC(=O)N(c3ccc(C)cc3)C2)NC(=O)NC1C (stereo not drawn)	0	0	37	0	14	0	0	0
CC(C)CNC(=O)c1ccccc1NC(=O)Nc1ccccc1	0	0	0	-	0	0	-	-
CC1CCCN(CCCNC(=O)c2ccc3c(c2)N(Cc2ccc(F)cc2)C(=O)c2ccccc2S3=O)C1 (stereo not drawn)	0	0	0	0	17	0	0	0
CN1C(=O)c2cc(NC(=O)C3CC3)ccc2OC[C@H]2O[C@H](CC(=O)NC3CCC3)CC[C@H]21	-	-	-	0	-	-	-	-
CCC(=O)Nc1ccc2c(c1)C(=O)N(C)C[C@H](OC)[C@H](C)CN(C(=O)c1cnccn1)[C@H](C)CO2	-	-	-	0	-	-	-	-
CC(C)NC(=O)N(C)C[C@H]1Oc2c(NS(C)(=O)=O)cccc2C(=O)N([C@@H](C)CO)C[C@@H]1C	-	-	-	0	-	-	-	-
Cc1cccc(CSc2nc3c(c(=O)[nH]2)CCC3)c1	0	0	0	0	0	0	-	-
CCN(CCCn1c(=S)[nH]c2ncccc2c1=O)c1ccccc1	0	0	0	-	0	0	-	-
Cc1cc(NC(=NC2CC2)c2ccccc2F)n(-c2ccccc2)n1	0	0	21	0	15	0	0	0
CCSc1nc(C)nc2sc(C)c(C)c12	0	0	0	0	29	0	0	0
SMILES	LEDGF integ inh	TDP2 absorb	UHRF1 MBD2 ctr	Casp6 inh	MBD2 DNA inh	NSD2 inh	UHRF1 DNA bind	MBD2 DBD conf
COc1ccc(CN2CCN(Cc3ccc(C)cc3)CC2)c(OC)c1	0	0	0	0	32	0	0	0
Cc1sc2nc[nH]c(=O)c2c1-c1ccc(F)cc1	0	0	0	0	0	0	-	-
CC1(C(=O)NS(=O)(=O)c2ccc(Br)cc2)CCN1C(=O)CC1CCCCC1 (stereo not drawn)	0	0	0	0	18	0	0	0
Cc1ccc(C(=O)c2ccccc2C(=O)O)s1	0	0	26	-	16	0	41	14
COc1cccc(-c2cc3nc(NCCCN(C)C)n(C)c(=O)c3s2)c1	0	0	0	0	0	0	-	-
Cc1ccc(C)c2nc(Cl)c(C#N)cc12	0	0	0	0	14	0	0	0
Cc1ccc(-c2csc3nc4cc(C(=O)NC5CCC(O)CC5)ccc4c(=O)n23)cc1 (stereo not drawn)	0	0	0	0	14	-	0	0
CC12CCC(C(N)=O)(c3nc4ccccc4nc31)C2(C)C (stereo not drawn)	0	0	0	-	13	0	0	0
CCN(CC)CCOc1ccc2c(c1)C(=NO)c1cc(OCCN(CC)CC)ccc1-2	0	0	54	-	41	0	62	47
O=C(Nc1ccc(N2CCN(Cc3ccccc3Cl)CC2)cc1)c1cccnc1	0	0	0	-	15	0	0	0
C=CC[C@@H](CC(=O)N(CCO)Cc1ccccc1)C(=O)N[C@@H](C)COC(=O)[C@@H](CC=C)CC(=O)OC(C)(C)C	0	0	27.4	0	17.1	-	0	0
COc1ccc(NC(=O)Nc2ccc3c(c2)C(=O)N([C@H](C)CO)C[C@H](C)[C@@H](CN(C)C(=O)Nc2ccc(F)cc2)OCCCC[C@@H](C)O3)cc1	-	-	-	0	-	-	-	-
COc1ccc(-c2nc3ccc(C)cn3c2Cc2ccccc2C(F)(F)F)cc1OC	0	0	21	0	14	-	0	0
COc1ccccc1-c1cnc2c(c1)C(=O)N([C@H](C)CO)C[C@H](C)[C@H](CN(C)C)O2	-	-	-	0	-	-	-	-
N#Cc1c(-c2ccccc2Cl)c2c([nH]c1=O)-c1ccccc1OC2	0	0	0	0	21	0	0	0
Cc1cccc(C(=O)NNC(=O)c2cccc(C)c2)c1	0	0	0	0	0	0	-	-
CCN1[C@H](C(=O)NC2Cc3ccccc3C2)[C@@H](CO)[C@@H]2Cn3c(ccc(C4=CCCC4)c3=O)[C@@H]21	-	-	-	0	-	-	-	-
NS(=O)(=O)c1ccc(-c2c(-c3ccccc3)sc3ccccc23)cc1	0	0	21.6	0	13.7	-	0	0
O=C(Nc1c[nH]c(=O)[nH]c1=O)c1cc([N+](=O)[O-])cc([N+](=O)[O-])c1	0	0	0	0	29	0	0	0
COc1ccccc1Nc1nc(C)cc(C)c1C(N)=O	0	0	0	-	0	-	-	-
